Compounds with a hit are over-represented: about 2.7% of the library has one in this group of screens.
PAFAH1B2 inh: blocks human PAF acetylhydrolase 1b catalytic subunit 2; recombinant PAFAH1B2, FP-rhodamine activity probe, fluorescence polarization; inhibition, % at 3.39 µM; actives 1.2% (n = 340,000);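 active = inhibition above the mean of all tested compounds plus 3 SD, cut at about 24% in these data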
PAFAH2 FP inh: PAFAH2 (human) inhibition; inhibition, % at 3.39 µM; Q99487; recombinant PAFAH2, FP-rhodamine activity probe, fluorescence polarization; actives 0.99% (n = 340,000);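 active = inhibition above the mean over all tested compounds plus 3 SD, cut at about 30% in these data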;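 also: inhibitors block probe labeling of enzyme so polarization drops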
PAFAH1B3 FP inh: blocks human PAF acetylhydrolase 1B catalytic subunit 3. Q15102. recombinant PAFAH1B3, FP-rhodamine probe, fluorescence polarization. inhibition, % at 3.39 µM. actives 0.28% (n = 340,000);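 active = inhibition above the screen-wide average of all tested compounds plus 3 SD, cut at about 25% in these data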
Target sequence (Q15102 whole entry, looked up): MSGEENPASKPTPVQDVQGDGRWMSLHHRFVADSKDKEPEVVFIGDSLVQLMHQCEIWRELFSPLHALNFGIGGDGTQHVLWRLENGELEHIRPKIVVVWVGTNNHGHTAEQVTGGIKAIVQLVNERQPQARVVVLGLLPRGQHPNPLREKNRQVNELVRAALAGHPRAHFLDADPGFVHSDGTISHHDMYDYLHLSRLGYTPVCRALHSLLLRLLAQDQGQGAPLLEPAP
pPAFAH inh: inhibitors of human plasma PAF acetylhydrolase (pPAFAH); AID 463082; Q13093; actives 1.5% (n = 330,000); inhibition, % at 3.39 µM; recombinant pPAFAH, FP-rhodamine probe fluorescence polarization;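 active = inhibition above the mean inhibition across the screen plus 3 SD, cut at about 25% in these data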;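 also: inhibitors block binding of the rhodamine activity-based probe so polarization drops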
RBBP9 inhibitor: blocks human serine hydrolase RBBP9. recombinant RBBP9, FP-Rh probe fluorescence polarization. actives 0.2% (n = 220,000). inhibition, % at 7.94 µM;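 active = inhibition above the campaign mean of all tested compounds plus 3 SD, cut at about 14% in these data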
Target sequence (O75884 whole entry, looked up): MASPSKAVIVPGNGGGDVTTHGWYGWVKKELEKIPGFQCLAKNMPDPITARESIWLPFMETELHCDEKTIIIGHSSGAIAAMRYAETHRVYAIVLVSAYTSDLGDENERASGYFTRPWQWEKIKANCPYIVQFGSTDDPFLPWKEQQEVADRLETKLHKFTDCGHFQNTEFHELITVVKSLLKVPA
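Controls: DMSO-treated enzyme wells and wells lacking RBBP9 | Material: RBBP9 protein | Technique: Fluorescence polarization | Replication: Single well per compound, no replicates | Buffer or medium: Tris-NaCl-Pluronic buffer, pH 8.0 | Timing: 30 min compound preincubation, 45 min probe labeling, 25 °C | Read-out basis: Percent inhibition from mP, scaled between DMSO and no-protein wells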
Hits are given with their value; – = inactive; · = not tested or not shown.

SMILES | PAFAH1B2 inh | PAFAH2 FP inh | PAFAH1B3 FP inh | pPAFAH inh | RBBP9 inhibitor
CCc1ccc2oc(=O)cc(CN3CCN(Cc4ccccc4)CC3)c2c1 | – | – | – | – | ·
CN(c1ccc(OCC(=O)NCc2cccnc2)cc1)S(=O)(=O)c1ccc(Cl)cc1 | – | – | – | – | –
O=C(Cc1cccs1)N1CCN(S(=O)(=O)c2cc(Cl)ccc2Cl)CC1 | – | – | – | – | ·
Cc1ccc(C(=O)CN2C(=O)C(=O)N(Cc3ccccc3)C2=O)cc1 | 26 | – | – | – | –
Fc1ccccc1NC(=S)N1CCN(Cc2ccccc2)CC1 | – | – | – | 32 | –
CSc1ccccc1-n1nnnc1SCc1ccccc1 | – | – | – | – | –
CCOC(=O)C1CCCN(Cc2sccc2C)C1 (stereo unspecified) | – | – | – | – | –
Cc1ccc(C(=O)OCC(=O)N2CCOCC2)cc1 | – | – | – | – | ·
CC(C)c1ccc(S(=O)(=O)N2CCN(C(=O)CN3C(=O)c4ccccc4C3=O)CC2)cc1 | – | – | – | – | ·
COc1ccc(NC(=O)c2cc3c(CO)cnc(C)c3oc2=Nc2cccc(F)c2)c(OC)c1 | – | – | – | – | ·
CC(=O)c1ccccc1NC(=O)COC(=O)c1cc(C)oc1C | – | – | – | – | ·
Cc1sc(NC(=O)c2sc3nc4c(C)cccc4cc3c2N)c(C#N)c1C | – | – | – | 27 | –
CN1CCN(c2ccc(S(=O)(=O)N3CCCCC3)cc2NC(=O)Cc2ccc(Cl)cc2)CC1 | – | – | – | – | –
O=S(=O)(Nc1cccc(Cl)c1)c1ccc2oc(=S)[nH]c2c1 | – | – | – | 32 | –
O=C1C(=O)N(CCCc2ccccc2)c2ccccc21 | – | – | – | 26.8 | ·
CC1=NN(c2ccc(C)c(C)c2)C(=O)/C1=C\C=C\c1ccc([N+](=O)[O-])o1 | – | – | – | 25.4 | –
COc1ccc(OC)c(NC(=O)COC(=O)CCC2CCCC2)c1 | – | – | – | 32.6 | ·
Cc1ccc(NC(=O)COC(=O)Cn2c(C)csc2=O)cc1S(=O)(=O)N1CCOCC1 | – | – | – | · | ·
CCCN1CCN(CCCNC(=O)c2ccc(NC(=O)C3=C(C)OCCS3)cc2)CC1 | – | – | – | – | ·
O=C(NNC(=O)c1ccccc1O)c1cc2ccccc2o1 | – | – | – | 26 | ·
O=C(COC(=O)c1ccc(Cl)nc1)Nc1ccc2ccccc2c1 | – | – | – | · | ·
CCC(=O)Nc1nc(C)c(-c2csc(Nc3ccccn3)n2)s1 | – | – | – | 26.2 | –
CCc1ccc2oc(=O)cc(CN(C)Cc3ccccc3)c2c1 | 38 | – | – | – | –
Cc1cc(C)cc(NC(=O)CSc2nc(=O)n3cc(C)ccc3n2)c1 | – | – | – | 24.9 | ·
Cc1c(N=Cc2cc3c(cc2[N+](=O)[O-])OCO3)cccc1[N+](=O)[O-] | – | – | – | 49 | ·
SMILES | PAFAH1B2 inh | PAFAH2 FP inh | PAFAH1B3 FP inh | pPAFAH inh | RBBP9 inhibitor
C=C1CCC[C@]2(C)C[C@H]3OC(=O)C(CN4CCCCC4CO)[C@H]3CC12 (stereo partly specified) | 36 | 44 | – | – | ·
CCN(CC)S(=O)(=O)c1cc(C(=O)OCC(=O)NC2CCCc3ccccc32)ccc1C (stereo unspecified) | – | 67.4 | – | 26.9 | –
O=C(O)CN1C(=O)/C(=C\c2cccc(OCc3ccc(F)cc3)c2)SC1=S | 28 | – | – | · | ·
CC(=O)Nc1ccc(C(=O)OCc2ccc(Cl)cc2)cc1 | – | 31 | – | – | –
O=C(Nc1ccccc1OC(F)F)c1cccc(S(=O)(=O)N2CCCC2)c1 | – | – | – | – | ·
CC(C)(C)c1ccc(OCCC(=O)OCC(=O)NCc2ccccc2)cc1 | – | – | – | 26 | ·
CN(C)C(=O)CSc1ccccc1C(=O)OCC(=O)NC1CC1 | – | – | – | – | ·
c1coc(CSSCc2ccco2)c1 | – | 50 | 30 | – | ·
COc1ccc(OC)c(CCNC(=O)CCCC(=O)n2ncc3cc(C)ccc32)c1 | – | – | – | – | ·
O=C(CSc1nc2ccccc2n1-c1ccccc1)Nc1ncc(Cl)cc1Cl | – | – | – | 27 | –
COc1ccc(OC)c(Nc2nc(-c3sc(NC(=O)CC(C)C)nc3C)cs2)c1 | – | – | – | 30.4 | –
COc1ccc(CNC(=O)c2ccc(S(=O)(=O)NCc3ccco3)cc2)cc1 | – | – | – | – | ·
Clc1cccc(Cl)c1COc1ccncc1 | – | – | – | – | –
CC(=O)Oc1cc(O)c2c(=O)c(OC(C)=O)c(-c3ccc(OC(C)=O)c(OC(C)=O)c3)oc2c1 | – | 37.5 | 47.1 | 30.6 | ·
CCC(=O)Nc1ccc(N2CCN(C(=O)c3ccccc3C)CC2)cc1 | – | – | – | – | –
CN(C)S(=O)(=O)c1cccc(NC(=O)COC(=O)CCOc2ccccc2)c1 | – | – | – | – | –
